From publication PMC5198968 (Cancer Science, 2016)

Key:
[1] = Pharmacokinetics in plasma and urine; type: in vivo, human; conditions: for half-life: human, plasma, oral, t ½,ss, gMean (gCV%)
Outline: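 Oral dosing twice daily, at 100, 150 or 200 mg depending on group. Blood was drawn predose and 1, 2, 3, 4, 6, 8, 10 and 24 h postdose on cycle 1 day 15, plus predose and 2 h postdose on cycle 2 days 1 and 15. Urine was collected over 24 h on cycle 1 day 15 and stored at −20°C or below. Analysis was by LC-MS/MS, with non-compartmental parameters, in treated patients with an evaluable PK end-point.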

[2] = system: patients with advanced solid tumors; conditions: phase I studies in advanced solid tumors; cited from earlier work
[3] = system: Japanese patients with advanced hepatocellular carcinoma; assay: Efficacy: tumor response; type: in vivo, human
[4] = dose-normalized AUC at steady state

SMILES: COC(=O)c1ccc2c(c1)NC(=O)/C2=C(\Nc1ccc(N(C)C(=O)CN2CCN(C)CC2)cc1)c1ccccc1 [nintedanib]
- Time at which plasma concentrations reached their maximum ([1]; after multiple oral dose administration at steady state): 3 to 4 h
- Correlation between nintedanib exposure (AUCτ,ss,norm) and AST or ALT levels ([1]; days 1–22 of cycle 1): no clear correlation
- Increase in AUCτ,ss,norm, Child–Pugh score 7 versus score 5 or 6 [1, 4]: 37%
- Increase in AUCτ,ss,norm, group II versus group I [1, 4]: 26%
- half-life ([1]; 100 mg, Group II (moderate liver impairment), 100 mg b.i.d., n = 2, steady state): 41.6 h
- half-life ([1]; 150 mg, Group I (mild liver impairment), 150 mg b.i.d., n = 3, steady state): 23.6 h
- half-life ([1]; 150 mg, Group II (moderate liver impairment), 150 mg b.i.d., n = 3, steady state): 14.6 h
- half-life ([1]; 200 mg, Group I (mild liver impairment), 200 mg b.i.d., n = 9, steady state): 16.6 h
- half-life ([1]; 200 mg, Group II (moderate liver impairment), 200 mg b.i.d. (n = 7), steady state): 17.7 h
- Administered dose recovered in the urine ([1]; over 24 hours after dosing at steady state): 0.49–0.66%
- AUCτ,ss of individual patients with high exposure ([1]; two patients in group I, 200 mg b.i.d. cohort): 5700 ng·h/mL
- Primary DLT [2]: elevated liver enzymes
- Objective tumor response (RECIST 1.0, investigator assessment) ([3]; both groups): no complete or partial responses
- Stable disease ([3]; group I (12 patients; 10 treated at the MTD)): 75.0%
- Patients with response by AFP (decline from baseline of >20% in AFP levels) ([3]; group I, nine patients (56.3%) evaluable): three
- Patients who had progressed at the time of analysis ([3]; group I, of 16 patients): 15 patients
- Median time to progression (TTP) ([3]; group I, overall, 95% CI 1.05–5.52): 2.8 months
- Median time to progression (TTP) ([3]; group I, prior sorafenib treatment, 95% CI 1.05–5.68): 2.8 months
- Median time to progression (TTP) ([3]; group I, treated at the MTD of 200 mg b.i.d., 95% CI 1.05–5.52): 2.8 months
- Patients who had progressed at the time of analysis ([3]; group II, all patients): 14 patients
- Patients with response by AFP ([3]; group II, nine patients (64.3%) evaluable): three
- Median time to progression (TTP) ([3]; group II, overall, 95% CI 0.95–6.70): 3.2 months
- Median time to progression (TTP) ([3]; group II, prior sorafenib treatment, 95% CI 0.95–6.70): 2.8 months
- Median time to progression (TTP) ([3]; group II, treated at the MTD of 200 mg b.i.d., 95% CI 0.95–5.62): 2.8 months
- Computed tomography finding in metastatic lymph node lesions ([3]; one patient of group I, after 1 month of nintedanib treatment): tumor necrosis
- Stable disease ([3]; patients in each group): > 75%
